The subject of one test is MCF7. Briefly: Antiproliferative activity against human MCF7 cells after 72 hrs by MTS assay. It counts as functional, cell-based. The note with it: MCF7, 72 h. In outline:
(§1)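 IC50 values for growth inhibition were derived from assays run in triplicate. Values are mean ± standard deviation of at least two separate experiments.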
Background: Tetrazolium dyes change colour on reduction, which living cells bring about.

The nature of test [1]: Antiproliferative activity against human SKBR3 cells after 72 hrs by MTS assay. It counts as functional, cell-based. The note with it: SK-BR-3, 72 h. In outline:
as §1

Test [2] has as its target Heat shock protein HSP 90-beta (Homo sapiens) (UniProt P08238). The test is described as follows: Inhibition of HSP90 in human MCF7 cells assessed as degradation of p-Akt after 24 hrs by Western blotting analysis. It counts as cell-based. In short, it runs like this: (§2)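 MCF-7 breast cancer cells were treated with compound at the concentrations shown, then lysed. Lysates were analysed by Western blot for the Hsp90-dependent clients Her2, Raf-1 and p-Akt, with actin as the Hsp90-independent control. Geldanamycin (0.5 μM) served as positive control and DMSO as negative control.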
(In general: Immunoblotting shows a protein as a band on a membrane.)

Test [3] shares this target. Briefly: Inhibition of HSP90 in human MCF7 cells assessed as degradation of Raf-1 after 24 hrs by Western blotting analysis. It counts as cell-based. In outline: as §2
For test [4] the target is unchanged. The test is described as follows: Inhibition of HSP90 in human MCF7 cells assessed as degradation of Her-2 after 24 hrs by Western blotting analysis. It is filed as cell-based. In short, it runs like this:
as §2

For test [5] the target is unchanged. The test is described as follows: Inhibition of HSP90 in human MCF7 cells assessed as degradation of Her-2 at 1 to 10 uM after 24 hrs by Western blotting analysis. It counts as cell-based. In outline: as §2
Test [6] shares this target. The test is described as follows: Inhibition of HSP90 in human MCF7 cells assessed as degradation of Raf-1 at 1 to 10 uM after 24 hrs by Western blotting analysis. It is filed as cell-based. In short, it runs like this: as §2
Test [7] has the same target. Briefly: Inhibition of HSP90 in human MCF7 cells assessed as degradation of p-Akt at 1 to 10 uM after 24 hrs by Western blotting analysis. It is filed as cell-based. In short, it runs like this:
as §2

Each structure is given as a SMILES string. Active and inactive are the calls of the source. The rule behind the calls is not given here.

Broadly, the IC50 is the concentration that inhibits the measured activity by half. The low end stands for greater potency in that assay, the high end for weaker potency in that assay.

Chain of Heat shock protein HSP 90-beta (Homo sapiens) (P08238 whole entry): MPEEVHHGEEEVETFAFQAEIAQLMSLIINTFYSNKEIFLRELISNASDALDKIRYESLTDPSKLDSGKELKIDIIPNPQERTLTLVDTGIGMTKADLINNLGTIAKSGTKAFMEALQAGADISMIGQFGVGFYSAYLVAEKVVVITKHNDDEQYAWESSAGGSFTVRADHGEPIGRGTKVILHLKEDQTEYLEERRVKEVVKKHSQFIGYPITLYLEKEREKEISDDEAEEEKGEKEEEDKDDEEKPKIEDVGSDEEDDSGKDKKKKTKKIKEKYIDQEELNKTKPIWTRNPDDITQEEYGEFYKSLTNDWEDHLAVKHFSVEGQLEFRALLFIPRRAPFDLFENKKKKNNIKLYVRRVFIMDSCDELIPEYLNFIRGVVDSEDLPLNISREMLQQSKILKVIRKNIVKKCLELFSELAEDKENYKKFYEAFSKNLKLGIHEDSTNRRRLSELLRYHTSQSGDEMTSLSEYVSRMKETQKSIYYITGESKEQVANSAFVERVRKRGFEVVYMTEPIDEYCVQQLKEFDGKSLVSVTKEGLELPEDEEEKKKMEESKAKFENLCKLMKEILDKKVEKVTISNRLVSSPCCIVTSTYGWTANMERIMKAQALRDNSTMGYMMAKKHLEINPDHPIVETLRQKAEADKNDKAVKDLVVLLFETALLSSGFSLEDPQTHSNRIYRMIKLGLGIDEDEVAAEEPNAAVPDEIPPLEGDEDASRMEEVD

For `COc1cccc(-c2cc(C(=O)Nc3cccc(-c4ccc(OC5CCN(C)CC5)cc4)c3)ccc2OC)c1`, the figures for the concentration for half-maximal inhibition (IC50) (with MCF7; in test [1]) were 2.71 µM and 3.47 µM, respectively.

On to `CN1CCC(Oc2ccc(-c3cccc(NC(=O)c4ccc(C(C)(C)C)cc4)c3)cc2)CC1`, for which the IC50 with MCF7 is 3.45 µM; in test [1], 1.51 µM.

`CC(=O)Oc1ccc(C(=O)Nc2cccc(-c3ccc(OC4CCN(C)CC4)cc3)c2)cc1CC=C(C)C`: the figures for the IC50 (in the test with MCF7; in test [1]) were 1.45 µM and 3.65 µM, respectively.

For `CN1CCC(Oc2ccc(-c3cccc(NC(=O)c4ccccc4)c3)cc2)CC1`, the half-maximal inhibitory concentration (IC50) in the test with MCF7 is 12 µM; in test [1], 18.9 µM.

Take `COc1ccc(C(=O)Nc2cccc(-c3ccc(OC4CCN(C)CC4)cc3)c2)cc1`: the IC50 in the test with MCF7 was 5.52 µM; in test [1], 10.1 µM.

Regarding `CN1CCC(Oc2ccc(-c3cccc(NC(=O)c4ccc(Br)cc4)c3)cc2)CC1`, the inhibition result in test [2], in test [3] and in test [4] was “Dose-dependent effect” each time. The IC50 in the test on MCF7 turned out to be 0.88 µM; in test [1], 1.94 µM.

On to `CN1CCC(Oc2ccc(-c3cccc(NC(=O)c4ccc(Cl)cc4)c3)cc2)CC1`, for which the concentration for half-maximal inhibition (IC50) in the test with MCF7 was 2.23 µM; in test [1], 3.63 µM.

In the case of `CN1CCC(Oc2ccc(-c3cccc(NC(=O)c4ccccc4Cl)c3)cc2)CC1`, the figures for the concentration for half-maximal inhibition (IC50) (in the test with MCF7; in test [1]) were 5.17 µM and 7.87 µM, respectively.

As to `CO[C@@H]1[C@@H](OC(N)=O)[C@@H](O)[C@H](Oc2ccc3c(O)c(NC(=O)c4ccc(O)c(CC=C(C)C)c4)c(=O)oc3c2C)OC1(C)C` [NOVOBIOCIN], the concentration for half-maximal inhibition (IC50) in test [1] was 700 µM.

`CC(C)=CCc1cc(C(=O)Nc2cccc(-c3ccc(OC4CCN(C)CC4)cc3)c2)ccc1O`: the inhibition entry in test [5], in test [6] and in test [7] was “Active” each time. The IC50 with MCF7 amounted to 2.21 µM; in test [1] it was 2.94 µM.

Turning to `CN1CCC(Oc2ccc(-c3cccc(NC(=O)c4cc(Cl)cc(Cl)c4)c3)cc2)CC1`, the 50% inhibitory concentration (IC50) with MCF7 was found to be 3.72 µM; in test [1], 4.23 µM.

Consider `CN1CCC(Oc2ccc(-c3cccc(NC(=O)c4ccc(Cl)c(Cl)c4)c3)cc2)CC1`, for which the half-maximal inhibitory concentration (IC50) with MCF7 is 2.17 µM; in test [1], 2.24 µM.

Take `Cc1ccc(C(=O)Nc2cccc(-c3ccc(OC4CCN(C)CC4)cc3)c2)cc1`: the results for the IC50 (in the test on MCF7; in test [1]) were 3.92 µM and 5.27 µM, respectively.

For the compound `CN1CCC(Oc2ccc(-c3cccc(NC(=O)c4cccc5ccccc45)c3)cc2)CC1`, the IC50 with MCF7 worked out at 1.1 µM; in test [1] it was 1.64 µM.

Turning to `CN1CCC(Oc2ccc(-c3cccc(NC(=O)c4ccc5ccccc5c4)c3)cc2)CC1`, the values for the IC50 (with MCF7; in test [1]) were 1.66 µM and 2.09 µM, respectively.

Regarding `COc1cccc(C(=O)Nc2cccc(-c3ccc(OC4CCN(C)CC4)cc3)c2)c1`, the IC50 was 4.5 µM with MCF7 and 8.36 µM in test [1].

For `Cc1cccc(C(=O)Nc2cccc(-c3ccc(OC4CCN(C)CC4)cc3)c2)c1`, the 50% inhibitory concentration (IC50) was determined as 7.73 µM in the test on MCF7 and 11.4 µM in test [1].

For `CN1CCC(Oc2ccc(-c3cccc(NC(=O)c4cccc(Cl)c4)c3)cc2)CC1`, the IC50 with MCF7 is 2.11 µM; in test [1], 4.29 µM.

On to `CN1CCC(Oc2ccc(-c3cccc(NC(=O)c4ccc(Cl)cc4Cl)c3)cc2)CC1`, for which the results for the half-inhibitory concentration (IC50) (in the test with MCF7; in test [1]) were 3.93 µM and 5.91 µM, respectively.

For the origin of these results see ChEMBL document CHEMBL3108734, “Identification of a new scaffold for hsp90 C-terminal inhibition” (ACS Med Chem Lett, 2014).
